From ChEMBL document CHEMBL1145087 (J Med Chem, 2003)

Legend:
Estrogen receptor [1] = target: T1, Estrogen receptor (Homo sapiens, UniProt Q92731+P03372); assay: Antagonistic efficacy against human estrogen receptor; type: functional
How it was run: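 Cotransfection LUC reporter assay for hER. Antagonist efficacy is the % maximal inhibition of a standard agonist (estradiol is the reference agonist for hER) applied at its EC50.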

Glucocorticoid receptor [2] = target: T2, Glucocorticoid receptor (Homo sapiens, UniProt P04150); assay: Inhibition of Dexamethasone binding to human glucocorticoid receptor expressed in baculovirus […] cells
T2 sequence (P04150 whole entry): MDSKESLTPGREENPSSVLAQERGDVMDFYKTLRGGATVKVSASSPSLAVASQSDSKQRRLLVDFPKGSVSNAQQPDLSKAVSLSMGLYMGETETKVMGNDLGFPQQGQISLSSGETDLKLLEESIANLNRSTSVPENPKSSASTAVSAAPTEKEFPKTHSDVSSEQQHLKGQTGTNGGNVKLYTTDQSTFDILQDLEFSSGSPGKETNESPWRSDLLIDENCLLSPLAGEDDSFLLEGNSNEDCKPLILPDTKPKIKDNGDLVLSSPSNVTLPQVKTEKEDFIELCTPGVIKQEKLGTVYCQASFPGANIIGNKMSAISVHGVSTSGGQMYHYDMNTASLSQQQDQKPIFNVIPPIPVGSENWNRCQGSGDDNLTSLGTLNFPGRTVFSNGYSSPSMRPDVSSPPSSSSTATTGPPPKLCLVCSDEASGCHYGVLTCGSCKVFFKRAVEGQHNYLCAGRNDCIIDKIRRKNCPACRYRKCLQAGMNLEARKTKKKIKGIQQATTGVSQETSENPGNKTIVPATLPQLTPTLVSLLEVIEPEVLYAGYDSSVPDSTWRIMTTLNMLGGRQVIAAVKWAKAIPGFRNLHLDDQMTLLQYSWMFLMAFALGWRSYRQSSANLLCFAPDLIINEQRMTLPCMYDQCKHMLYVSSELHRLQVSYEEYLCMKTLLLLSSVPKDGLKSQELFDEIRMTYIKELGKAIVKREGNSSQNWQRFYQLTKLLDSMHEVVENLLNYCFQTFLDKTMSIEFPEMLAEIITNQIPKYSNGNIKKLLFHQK

Progesterone receptor [3] = target: T3, Progesterone receptor (Homo sapiens, UniProt P06401); assay: Agonistic activity against human progesterone receptor in CV-1 cells; type: functional, cell-based
T3 sequence (P06401 whole entry): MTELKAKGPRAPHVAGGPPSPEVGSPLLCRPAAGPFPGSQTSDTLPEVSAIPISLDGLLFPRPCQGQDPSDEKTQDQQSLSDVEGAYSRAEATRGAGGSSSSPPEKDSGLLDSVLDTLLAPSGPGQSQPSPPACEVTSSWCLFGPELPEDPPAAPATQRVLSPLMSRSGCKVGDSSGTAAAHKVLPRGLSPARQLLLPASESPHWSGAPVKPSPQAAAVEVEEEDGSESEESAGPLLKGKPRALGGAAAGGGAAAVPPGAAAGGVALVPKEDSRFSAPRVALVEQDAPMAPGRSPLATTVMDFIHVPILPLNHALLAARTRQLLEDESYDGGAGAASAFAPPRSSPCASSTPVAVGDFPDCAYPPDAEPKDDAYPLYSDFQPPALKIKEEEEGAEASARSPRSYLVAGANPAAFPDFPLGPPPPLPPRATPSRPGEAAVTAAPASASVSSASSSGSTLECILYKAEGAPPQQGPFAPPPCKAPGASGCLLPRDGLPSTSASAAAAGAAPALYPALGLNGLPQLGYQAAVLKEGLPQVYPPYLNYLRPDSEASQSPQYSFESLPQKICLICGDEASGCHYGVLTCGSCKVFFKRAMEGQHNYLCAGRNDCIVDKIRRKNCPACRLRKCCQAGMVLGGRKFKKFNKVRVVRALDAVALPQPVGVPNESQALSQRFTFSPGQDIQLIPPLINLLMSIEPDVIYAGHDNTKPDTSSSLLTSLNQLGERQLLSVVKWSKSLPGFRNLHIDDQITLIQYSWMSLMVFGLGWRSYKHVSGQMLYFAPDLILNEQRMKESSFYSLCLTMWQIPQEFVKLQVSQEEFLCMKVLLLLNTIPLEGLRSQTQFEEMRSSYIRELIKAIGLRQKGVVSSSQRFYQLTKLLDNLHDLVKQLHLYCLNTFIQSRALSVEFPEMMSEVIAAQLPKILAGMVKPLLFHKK

Progesterone receptor [4] = target: T3, Progesterone receptor; assay: Agonistic activity against human progesterone receptor in T47D breast cancer cells; type: functional, cell-based
[5] = target: T4, Progesterone receptor (Homo sapiens) (UniProt P06401); assay: Percent agonistic effect towards human progesterone receptor in CV-1 cells; type: functional, cell-based
T4 sequence (whole entry): T3 sequence (P06401 whole entry)

[6] = target: T4, Progesterone receptor (Homo sapiens); assay: Percent agonistic effect towards human progesterone receptor in T47D breast cancer cells; type: functional, cell-based
Progesterone receptor [7] = target: T3, Progesterone receptor; assay: Binding affinity towards human progesterone receptor A isoform using progesterone as radioligand
Homo sapiens [8] = species: Homo sapiens; assay: Relative potency for human androgen and progesterone receptors
Homo sapiens [9] = species: Homo sapiens; assay: Relative potency for human estrogen and progesterone receptors
Homo sapiens [10] = species: Homo sapiens; assay: Relative potency for human glucocorticoid and progesterone receptors
Homo sapiens [11] = species: Homo sapiens; assay: Relative potency for human mineralocorticoid and progesterone receptors
Androgen receptor [12] = target: T5, Androgen receptor (Homo sapiens, UniProt P10275)
T5 sequence (P10275 whole entry): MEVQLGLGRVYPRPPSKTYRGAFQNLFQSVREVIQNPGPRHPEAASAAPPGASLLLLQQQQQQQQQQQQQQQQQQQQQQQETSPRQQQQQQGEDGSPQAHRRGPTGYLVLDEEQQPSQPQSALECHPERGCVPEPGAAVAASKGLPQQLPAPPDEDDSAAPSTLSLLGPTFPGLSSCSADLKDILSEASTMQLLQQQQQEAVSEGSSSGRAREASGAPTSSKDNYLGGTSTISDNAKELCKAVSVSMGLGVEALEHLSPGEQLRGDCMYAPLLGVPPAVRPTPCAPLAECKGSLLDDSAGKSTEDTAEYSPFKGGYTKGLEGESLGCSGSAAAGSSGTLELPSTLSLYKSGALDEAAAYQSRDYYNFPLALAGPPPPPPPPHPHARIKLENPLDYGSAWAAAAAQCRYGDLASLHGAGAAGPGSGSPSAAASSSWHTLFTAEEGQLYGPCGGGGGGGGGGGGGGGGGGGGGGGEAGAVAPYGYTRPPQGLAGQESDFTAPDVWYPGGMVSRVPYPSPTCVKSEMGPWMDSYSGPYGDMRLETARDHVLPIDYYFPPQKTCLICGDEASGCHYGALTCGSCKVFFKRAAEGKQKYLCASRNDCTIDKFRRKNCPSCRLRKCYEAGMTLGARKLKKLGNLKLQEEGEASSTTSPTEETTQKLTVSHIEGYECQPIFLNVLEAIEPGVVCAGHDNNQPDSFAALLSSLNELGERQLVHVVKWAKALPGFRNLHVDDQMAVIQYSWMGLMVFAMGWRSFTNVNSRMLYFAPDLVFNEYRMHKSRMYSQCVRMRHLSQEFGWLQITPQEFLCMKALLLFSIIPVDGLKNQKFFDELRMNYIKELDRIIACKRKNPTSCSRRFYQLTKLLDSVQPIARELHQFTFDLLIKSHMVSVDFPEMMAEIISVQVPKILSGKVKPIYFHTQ

Glucocorticoid receptor [13] = target: T2, Glucocorticoid receptor
Estrogen receptor [14] = target: T1, Estrogen receptor
Androgen receptor [15] = target: T5, Androgen receptor; assay: biochemical

In the case of `CC1=CC(C)(C)Nc2ccc3c(c21)/C(=C/c1ccco1)Oc1ccc(F)cc1-3`, the Efficacy (Estrogen receptor [1]) is reported as 51%, the Ki (Glucocorticoid receptor [2]) is reported as 140 nM and the EC50 (Progesterone receptor [3]) is reported as 1.7 nM. It also gave an EC50 (Progesterone receptor [4]) of 21 nM, an Efficacy [5] of 138% and an Efficacy [6] of 64%. The Ki (Progesterone receptor [7]) was 4.7 nM, the Ratio (Homo sapiens [8]) was 152 and the Ratio (Homo sapiens [9]) was 749. It also gave a Ratio (Homo sapiens [10]) of 64, a Ratio (Homo sapiens [11]) greater than 1000 and an IC50 (Androgen receptor [12]) of 258 nM. For the same compound, the IC50 (Glucocorticoid receptor [13]) was 109 nM, the IC50 (Estrogen receptor [14]) was 1273 nM and the Ki (Androgen receptor [15]) was greater than 1000 nM.
